Blank lines part the entries; values can stand above or below the compound they belong to. Active and inactive are the calls of the source. No cut-off for these calls is given here.
Columns and labels:
[1] = target: T1, Tyrosine-protein phosphatase non-receptor type 1 (Homo sapiens) (UniProt P18031); assay: Inhibition of PTP1B (unknown origin) using pNPP as substrate at 20 ug/ml by colorimetric assay
T1 sequence (whole entry): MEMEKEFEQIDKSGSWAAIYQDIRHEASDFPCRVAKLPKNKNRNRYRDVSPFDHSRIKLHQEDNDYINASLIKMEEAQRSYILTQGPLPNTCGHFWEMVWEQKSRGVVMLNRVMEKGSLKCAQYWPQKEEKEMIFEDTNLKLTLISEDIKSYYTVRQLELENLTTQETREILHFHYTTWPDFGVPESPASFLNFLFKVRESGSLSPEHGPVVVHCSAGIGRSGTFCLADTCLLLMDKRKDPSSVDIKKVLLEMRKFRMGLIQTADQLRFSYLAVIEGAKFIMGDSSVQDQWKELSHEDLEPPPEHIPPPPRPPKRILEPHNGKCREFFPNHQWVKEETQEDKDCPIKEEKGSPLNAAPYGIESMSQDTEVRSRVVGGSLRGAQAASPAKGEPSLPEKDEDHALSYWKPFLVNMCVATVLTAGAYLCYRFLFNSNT

[2] = target: T2, Tyrosine-protein phosphatase non-receptor type 1 (Homo sapiens, UniProt P18031); assay: Inhibition of PTP1B (unknown origin) using pNPP as substrate by colorimetric assay
T2 sequence (P18031 whole entry): T1 sequence (whole entry)
Method in brief: (§1)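 GST-PTP1B or GST-TCPTP at 30 nmol/L, 2 mmol/L pNPP, 50 mmol/L MOPS pH 6.5, 2% DMSO, compounds serially diluted from DMSO. Hydrolysis followed continuously at 405 nm for 3 min at 30 °C. IC50 from nonlinear fit of % inhibition vs concentration with Hill coefficient; means ± SD of three replications.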

[3] = target: T3, Tyrosine-protein phosphatase non-receptor type 2 (Homo sapiens, UniProt P17706); assay: Inhibition of TCPTP (unknown origin) using pNPP as substrate by colorimetric assay; method in brief: as §1
T3 sequence (P17706 whole entry): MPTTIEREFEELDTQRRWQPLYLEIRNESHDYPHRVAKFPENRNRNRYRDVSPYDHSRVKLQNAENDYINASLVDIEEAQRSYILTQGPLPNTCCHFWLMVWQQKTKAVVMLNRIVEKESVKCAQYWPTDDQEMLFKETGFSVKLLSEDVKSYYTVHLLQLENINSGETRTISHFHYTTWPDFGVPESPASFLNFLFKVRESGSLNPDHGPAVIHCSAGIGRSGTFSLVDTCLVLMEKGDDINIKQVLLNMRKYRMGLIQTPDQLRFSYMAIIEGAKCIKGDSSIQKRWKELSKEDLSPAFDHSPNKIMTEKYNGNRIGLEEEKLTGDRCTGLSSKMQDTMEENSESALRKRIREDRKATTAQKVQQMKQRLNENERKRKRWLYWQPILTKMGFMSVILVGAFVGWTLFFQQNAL

Homo sapiens [4] = species: Homo sapiens; assay: Selectivity ratio of IC50 for LAR (unknown origin) to IC50 for PTP1B (unknown origin)
[5] = target: T4, Receptor-type tyrosine-protein phosphatase F (Homo sapiens, UniProt P10586); assay: Inhibition of LAR (unknown origin) using 3-o-methylfluorescein phosphatase substrate at 20 ug/ml by colorimetric assay
T4 sequence (P10586 whole entry): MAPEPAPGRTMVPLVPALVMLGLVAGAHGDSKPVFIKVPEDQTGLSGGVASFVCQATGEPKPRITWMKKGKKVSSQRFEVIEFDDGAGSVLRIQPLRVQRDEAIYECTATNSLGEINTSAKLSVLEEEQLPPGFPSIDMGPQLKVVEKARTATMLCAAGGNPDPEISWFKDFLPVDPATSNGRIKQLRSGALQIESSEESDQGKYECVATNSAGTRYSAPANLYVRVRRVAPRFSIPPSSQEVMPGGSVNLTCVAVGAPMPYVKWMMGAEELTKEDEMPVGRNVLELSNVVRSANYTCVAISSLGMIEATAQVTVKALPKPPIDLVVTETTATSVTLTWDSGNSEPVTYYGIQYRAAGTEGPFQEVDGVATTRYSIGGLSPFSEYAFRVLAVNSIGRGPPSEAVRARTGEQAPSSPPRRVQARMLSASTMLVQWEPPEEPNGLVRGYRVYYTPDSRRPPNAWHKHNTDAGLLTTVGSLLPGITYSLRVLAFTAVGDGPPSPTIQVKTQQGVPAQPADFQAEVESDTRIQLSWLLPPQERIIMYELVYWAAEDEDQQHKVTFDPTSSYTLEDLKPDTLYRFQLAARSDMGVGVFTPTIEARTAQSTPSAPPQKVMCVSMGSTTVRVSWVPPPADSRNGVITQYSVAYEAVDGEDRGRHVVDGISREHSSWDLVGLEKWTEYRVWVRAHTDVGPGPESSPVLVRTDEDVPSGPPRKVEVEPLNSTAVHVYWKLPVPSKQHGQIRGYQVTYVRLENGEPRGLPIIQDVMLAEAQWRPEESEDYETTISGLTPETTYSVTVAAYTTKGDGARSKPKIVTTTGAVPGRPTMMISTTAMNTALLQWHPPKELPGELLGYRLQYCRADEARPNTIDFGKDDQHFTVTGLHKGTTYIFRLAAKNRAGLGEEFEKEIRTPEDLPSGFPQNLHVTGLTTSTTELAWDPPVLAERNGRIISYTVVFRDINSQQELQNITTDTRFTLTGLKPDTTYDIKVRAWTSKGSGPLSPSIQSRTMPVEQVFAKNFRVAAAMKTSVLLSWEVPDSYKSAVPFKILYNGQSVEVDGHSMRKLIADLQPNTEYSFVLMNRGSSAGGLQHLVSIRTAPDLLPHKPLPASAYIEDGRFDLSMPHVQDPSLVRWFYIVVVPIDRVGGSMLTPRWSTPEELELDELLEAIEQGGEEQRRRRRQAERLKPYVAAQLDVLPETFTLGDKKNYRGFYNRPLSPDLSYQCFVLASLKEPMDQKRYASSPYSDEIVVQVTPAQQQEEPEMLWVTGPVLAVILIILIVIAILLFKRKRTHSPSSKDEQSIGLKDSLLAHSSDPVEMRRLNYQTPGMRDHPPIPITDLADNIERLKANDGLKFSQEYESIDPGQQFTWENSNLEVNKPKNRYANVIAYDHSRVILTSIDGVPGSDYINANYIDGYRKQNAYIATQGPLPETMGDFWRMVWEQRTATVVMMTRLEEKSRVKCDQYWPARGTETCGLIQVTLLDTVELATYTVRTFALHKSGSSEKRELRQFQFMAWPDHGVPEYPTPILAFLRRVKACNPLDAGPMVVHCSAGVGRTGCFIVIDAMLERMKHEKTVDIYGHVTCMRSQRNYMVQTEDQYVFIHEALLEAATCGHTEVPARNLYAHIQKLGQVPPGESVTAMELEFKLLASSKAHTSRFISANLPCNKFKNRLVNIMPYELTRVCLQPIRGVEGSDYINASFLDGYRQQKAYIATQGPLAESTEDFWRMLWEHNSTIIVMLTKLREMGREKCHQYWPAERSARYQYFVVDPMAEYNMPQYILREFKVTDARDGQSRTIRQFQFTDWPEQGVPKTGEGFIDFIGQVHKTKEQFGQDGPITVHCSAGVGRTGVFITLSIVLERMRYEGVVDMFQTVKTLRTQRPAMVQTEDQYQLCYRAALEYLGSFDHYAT

[6] = target: T5, Tyrosine-protein phosphatase non-receptor type 6 (Homo sapiens, UniProt P29350); assay: Inhibition of SHP1 (unknown origin) using 3-o-methylfluorescein phosphatase substrate by colorimetric assay
T5 sequence (P29350 whole entry): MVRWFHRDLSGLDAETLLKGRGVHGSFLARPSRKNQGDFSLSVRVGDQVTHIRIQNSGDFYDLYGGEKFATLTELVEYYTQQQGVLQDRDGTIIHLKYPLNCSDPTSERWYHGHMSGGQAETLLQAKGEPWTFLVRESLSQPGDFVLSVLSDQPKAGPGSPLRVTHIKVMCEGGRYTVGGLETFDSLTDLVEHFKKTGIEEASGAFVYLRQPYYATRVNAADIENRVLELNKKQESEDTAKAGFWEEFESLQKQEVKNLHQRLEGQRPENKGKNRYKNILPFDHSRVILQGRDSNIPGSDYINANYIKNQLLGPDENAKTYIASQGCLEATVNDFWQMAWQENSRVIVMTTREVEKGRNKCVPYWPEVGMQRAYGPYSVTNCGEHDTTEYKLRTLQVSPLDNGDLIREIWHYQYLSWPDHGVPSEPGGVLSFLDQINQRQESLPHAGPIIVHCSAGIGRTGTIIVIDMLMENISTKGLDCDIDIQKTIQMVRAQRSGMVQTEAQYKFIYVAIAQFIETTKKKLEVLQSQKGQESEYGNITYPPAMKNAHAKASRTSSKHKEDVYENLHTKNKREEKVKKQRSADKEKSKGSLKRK
Method in brief: (§2)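 SHP1, SHP2 or LAR recombinant enzyme at 20 nmol/L with 10 µmol/L OMFP in 50 mmol/L MOPS pH 6.5, 2 mmol/L DTT, 1 mmol/L EDTA, 2% DMSO, 30 °C. Fluorescent product read at ex 485/em 530 nm; initial rate from the early linear part of the kinetic curve.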

[7] = target: T4, Receptor-type tyrosine-protein phosphatase F; assay: Inhibition of LAR (unknown origin) using 3-o-methylfluorescein phosphatase substrate by colorimetric assay; method in brief: as §2
[8] = target: T1, Tyrosine-protein phosphatase non-receptor type 1 (Homo sapiens); assay: Inhibition of PTP1B (unknown origin) expressed in CHO cells co-expressing human IRbeta assessed as increase in insulin-stimulated IRbeta phosphorylation at 3 to 30 uM after 1 hr by Western blotting analysis; type: cell-based
Method in brief: (§3)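 CHO/hIR cells grown in F12 with 10% FBS, penicillin/streptomycin, 37 °C, 5% CO2. After 2 h serum starvation, compound for 1 h, then 10 nM insulin for 10 min. Lysates in SDS loading buffer run on 8% SDS-PAGE, blotted with anti-pTyr (PY20); β-actin as loading control.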

Homo sapiens [9] = species: Homo sapiens; assay: Selectivity ratio of IC50 for SHP2 (unknown origin) to IC50 for PTP1B (unknown origin)
[10] = target: T6, Tyrosine-protein phosphatase non-receptor type 11 (Homo sapiens, UniProt Q06124); assay: Inhibition of SHP2 (unknown origin) using 3-o-methylfluorescein phosphatase substrate by colorimetric assay; method in brief: as §2
T6 sequence (Q06124 whole entry): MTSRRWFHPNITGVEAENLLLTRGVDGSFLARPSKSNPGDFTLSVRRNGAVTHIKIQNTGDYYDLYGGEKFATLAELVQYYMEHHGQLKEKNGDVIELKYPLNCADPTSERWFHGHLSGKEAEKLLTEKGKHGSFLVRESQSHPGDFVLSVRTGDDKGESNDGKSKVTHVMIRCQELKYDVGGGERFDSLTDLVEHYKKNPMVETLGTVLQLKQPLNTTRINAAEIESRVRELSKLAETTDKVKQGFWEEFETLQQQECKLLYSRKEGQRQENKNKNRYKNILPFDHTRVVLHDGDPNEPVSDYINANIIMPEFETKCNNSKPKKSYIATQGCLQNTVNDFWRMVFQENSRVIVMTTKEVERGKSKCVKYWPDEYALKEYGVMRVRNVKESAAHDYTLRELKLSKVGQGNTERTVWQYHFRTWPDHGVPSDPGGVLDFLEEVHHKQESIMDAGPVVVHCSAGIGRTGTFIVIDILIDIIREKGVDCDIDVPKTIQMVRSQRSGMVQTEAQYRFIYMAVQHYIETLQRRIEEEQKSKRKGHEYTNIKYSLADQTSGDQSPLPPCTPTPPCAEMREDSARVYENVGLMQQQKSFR

[11] = target: T2, Tyrosine-protein phosphatase non-receptor type 1; assay: Competitive inhibition of PTP1B (unknown origin) using pNPP as substrate by Lineweaver-Burk plot
Method in brief: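 Kinetics in 100 µL of 50 mmol/L MOPS pH 6.5 with 30 nmol/L PTP1B, pNPP in 2-fold dilutions from 80 mmol/L, at several inhibitor concentrations. Ki taken from a linear replot of apparent Km/Vmax (slope of double-reciprocal plot) against [I].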

[12] = target: T1, Tyrosine-protein phosphatase non-receptor type 1 (Homo sapiens); assay: Inhibition of PTP1B (unknown origin) expressed in CHO cells co-expressing human IRbeta assessed as increase in insulin-stimulated IRbeta phosphorylation at 90 uM after 1 hr by Western blotting analysis; type: cell-based; method in brief: as §3
[13] = target: T7, Tyrosine-protein phosphatase non-receptor type 11 (Homo sapiens) (UniProt Q06124); assay: Inhibition of SHP2 (unknown origin) using 3-o-methylfluorescein phosphatase substrate at 20 ug/ml by colorimetric assay
T7 sequence (whole entry): T6 sequence (Q06124 whole entry)

Homo sapiens [14] = species: Homo sapiens; assay: Selectivity ratio of IC50 for TCPTP (unknown origin) to IC50 for PTP1B (unknown origin)
[15] = target: T5, Tyrosine-protein phosphatase non-receptor type 6; assay: Inhibition of SHP1 (unknown origin) using 3-o-methylfluorescein phosphatase substrate at 20 ug/ml by colorimetric assay
[16] = target: T8, Tyrosine-protein phosphatase non-receptor type 2 (Homo sapiens) (UniProt P17706); assay: Inhibition of TCPTP (unknown origin) using pNPP as substrate at 20 ug/ml by colorimetric assay
T8 sequence (whole entry): T3 sequence (P17706 whole entry)

SMILES: COC(=O)c1c(O)cccc1OCCCNC(=O)c1cn(Cc2ccccc2)c2cc(F)ccc2c1=O
IC50 [2]: 18.6 µM

SMILES: O=C(NCc1ccccc1)c1cn(C2CC2)c2ccc(F)cc2c1=O
inhibition [1]: 0.2%

SMILES: O=C(O)c1cn(C2CC2)c2ccc(F)cc2c1=O
inhibition [1]: 0.8%

SMILES: O=C(NCc1ccc(F)cc1)c1cn(C2CC2)c2ccc(I)cc2c1=O
inhibition [1]: 3.3%

SMILES: COC(=O)c1cc(Cn2cc(C(=O)NCc3ccccc3)c(=O)c3cc(I)ccc32)ccc1OC
IC50 [2]: > 34.3 µM

SMILES: O=C(OCc1ccc(F)cc1)c1cn(C2CC2)c2ccc(Cc3ccc(F)cc3)cc2c1=O
IC50 [2]: 31.4 µM | inhibition [1]: 73%

SMILES: O=C(NCc1ccccc1)c1cn(C2CC2)c2ccc(I)cc2c1=O
inhibition [1]: 6.1%

SMILES: O=C(OCc1ccccc1)c1cn(C2CC2)c2ccc(I)cc2c1=O
IC50 [2]: 25.6 µM | inhibition [1]: 80.5%

SMILES: O=C(/C=C(\O)C(=O)N1CCN(C(=O)/C(O)=C\C(=O)c2cccc(N(Cc3ccccc3)Cc3ccccc3)c2)CC1)c1cccc(N(Cc2ccccc2)Cc2ccccc2)c1
IC50 [2]: 2.8 µM

SMILES: COC(=O)c1c(O)cccc1OCCCNC(=O)c1cn(Cc2ccc(F)cc2)c2ccc([N+](=O)[O-])cc2c1=O
inhibition [15]: < 50% | IC50 [3]: Not Active | inhibition [5]: < 50% | IC50 [6]: Not Active | IC50 [7]: Not Active | inhibition [16]: < 50% | IC50 [2]: 11.8 µM | IC50 [10]: Not Active | inhibition [13]: < 50%

SMILES: O=C(NCc1ccccc1)c1cn(Cc2ccccc2)c2ccc(I)cc2c1=O
inhibition [15]: < 50% | IC50 [3]: Not Active | inhibition [5]: < 50% | IC50 [6]: Not Active | IC50 [7]: Not Active | inhibition [16]: < 50% | IC50 [2]: 28.1 µM | IC50 [10]: Not Active | inhibition [1]: 61.8% | inhibition [13]: < 50%

SMILES: O=C(NCc1ccccc1)c1cn(Cc2ccccc2)c2ccc(F)cc2c1=O
inhibition [1]: 41.4%

SMILES: O=C(NCc1ccccc1)c1cn(C2CC2)c2cc(F)ccc2c1=O
inhibition [1]: 7.4%

SMILES: COC(=O)c1c(OCCCN2CCN(c3ccc4c(c3)c(=O)c(C(=O)O)cn4C3CC3)CC2)cccc1OCc1ccccc1
IC50 [2]: 73.9 µM

SMILES: O=C(O)c1cn(C2CC2)c2ccc(I)cc2c1=O
inhibition [1]: 3.5%

Other lines, results leading:

inhibition [1]: 3.1%
SMILES: O=C(O)c1cn(Cc2ccccc2)c2ccc(I)cc2c1=O

inhibition [1]: 36.2%
SMILES: O=C(O)c1cn(Cc2ccc(F)cc2)c2ccc([N+](=O)[O-])cc2c1=O

inhibition [1]: 15.1%
SMILES: O=C(O)c1cn(Cc2ccccc2)c2ccc(F)cc2c1=O

inhibition [1]: 0.7%
SMILES: O=C(O)c1cn(Cc2ccccc2)c2cc(F)ccc2c1=O

IC50 [2]: > 40.5 µM
SMILES: COC(=O)c1cc(Cn2cc(C(=O)O)c(=O)c3cc(I)ccc32)ccc1OC

IC50 ([3]; read-out: IC50 (converted)): 11.5 µM | Ratio IC50 (Homo sapiens [4]): > 10 | inhibition [5]: < 50% | IC50 ([6]; read-out: IC50 (converted)): 12.4 µM | IC50 [7]: Not Active | Activity [8]: inactive | IC50 [2]: 5.66 µM | Ratio IC50 (Homo sapiens [9]): > 10 | IC50 [10]: Not Active | Ki [11]: 1.33 µM | Activity [12]: Active | inhibition [13]: < 50% | Ratio IC50 (Homo sapiens [14]): 2
SMILES: CCOC(=O)/C(O)=C/C(=O)c1cccc(Cn2cc(C(=O)O)c(=O)c3cc(I)ccc32)c1

inhibition [1]: 0.1%
SMILES: O=C(OCc1ccccc1)c1cn(Cc2ccccc2)c2ccc(Cc3ccccc3)cc2c1=O

inhibition [1]: 12.4%
SMILES: Nc1ccc2c(c1)c(=O)c(C(=O)O)cn2Cc1ccc(F)cc1

IC50 [2]: 22.8 µM | inhibition [1]: 62.3%
SMILES: O=C(O)c1cn(C2CC2)c2ccc(N3CCN(Cc4ccccc4)CC3)cc2c1=O

IC50 ([3]; read-out: IC50 (converted)): 9.44 µM | Ratio IC50 (Homo sapiens [4]): > 10 | inhibition [5]: < 50% | IC50 ([6]; read-out: IC50 (converted)): 9.82 µM | IC50 [7]: Not Active | IC50 [2]: 4.62 µM | Ratio IC50 (Homo sapiens [9]): > 10 | IC50 [10]: Not Active | inhibition [13]: < 50% | Ratio IC50 (Homo sapiens [14]): 2
SMILES: O=C(O)/C(O)=C/C(=O)c1cccc(Cn2cc(C(=O)O)c(=O)c3cc(I)ccc32)c1

inhibition [15]: < 50% | IC50 [3]: Not Active | inhibition [5]: < 50% | IC50 [6]: Not Active | IC50 [7]: Not Active | inhibition [16]: < 50% | IC50 [2]: 36.5 µM | IC50 [10]: Not Active | inhibition [1]: 71.1% | inhibition [13]: < 50%
SMILES: O=C(O)c1cn(C2CC2)c2ccc(Cc3ccc(F)cc3)cc2c1=O

inhibition [15]: < 50% | IC50 [3]: Not Active | inhibition [5]: < 50% | IC50 [6]: Not Active | IC50 [7]: Not Active | inhibition [16]: < 50% | IC50 [2]: 16.9 µM | IC50 [10]: Not Active | inhibition [13]: < 50%
SMILES: COC(=O)c1cc(Cn2cc(C(=O)O)c(=O)c3cc(I)ccc32)ccc1O

inhibition [1]: 15.1%
SMILES: O=C(O)c1cn(Cc2ccccc2)c2ccc(Cc3ccccc3)cc2c1=O

inhibition [15]: < 50% | IC50 [3]: Not Active | inhibition [5]: < 50% | IC50 [6]: Not Active | IC50 [7]: Not Active | inhibition [16]: < 50% | IC50 [2]: 23.5 µM | IC50 [10]: Not Active | inhibition [1]: 87.5% | inhibition [13]: < 50%
SMILES: O=C(O)c1cn(C2CC2)c2ccc(Cc3ccccc3)cc2c1=O
